Assay results from ChEMBL document CHEMBL1146375, “Synthetic studies on novel benzimidazolopeptides with antimicrobial, cytotoxic and anthelmintic potential” (2007).
Values after ≈ are worked out from the molar mass of the structure shown. Residues, ends and D or L forms follow the SMILES beside them. *: point of attachment. X1 = Cc1cc2nc(-c3ccc(O)c(C(=O)*)c3)[nH]c2cc1C

How the values were obtained:
[1] = Growth inhibition of EAC cells at 250 ug/mL after 3 hrs; assay type: functional; settings: Mus musculus, Ehrlich
Method in brief: (§1)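 DLA and EAC cells passaged intraperitoneally in albino mice, harvested after 15–20 days and adjusted to 1 × 10⁶ cells/mL. Dilutions in Dulbecco's medium (500–31.25, some down to 3.91 µg/mL; 5-FU reference) mixed 1:1 with cells and held 3 h at 37 °C. Trypan blue exclusion gave % growth inhibition; CTC50 by graphical extrapolation.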

[2] = Growth inhibition of EAC cells at 3.91 ug/mL after 3 hrs; assay type: functional; settings: Mus musculus, Ehrlich; method in brief: as §1
[3] = Growth inhibition of EAC cells at 7.81 ug/mL after 3 hrs; assay type: functional; settings: Mus musculus, Ehrlich; method in brief: as §1
[4] = Growth inhibition of DLA cells at 62.5 ug/mL after 3 hrs; assay type: functional; settings: Mus musculus; method in brief: as §1
[5] = Growth inhibition of DLA cells at 31.25 ug/mL after 3 hrs; assay type: functional; settings: Mus musculus; method in brief: as §1
[6] = Growth inhibition of DLA cells at 3.91 ug/mL after 3 hrs; assay type: functional; settings: Mus musculus; method in brief: as §1
[7] = Growth inhibition of EAC cells at 500 ug/mL after 3 hrs; assay type: functional; settings: Mus musculus, Ehrlich; method in brief: as §1
[8] = Growth inhibition of EAC cells after 3 hrs; assay type: functional; settings: Mus musculus, Ehrlich; method in brief: as §1
[9] = Growth inhibition of DLA cells at 7.81 ug/mL after 3 hrs; assay type: functional; settings: Mus musculus; method in brief: as §1
[10] = Growth inhibition of EAC cells at 15.63 ug/mL after 3 hrs; assay type: functional; settings: Mus musculus, Ehrlich; method in brief: as §1
[11] = Growth inhibition of DLA cells at 15.63 ug/mL after 3 hrs; assay type: functional; settings: Mus musculus; method in brief: as §1
[12] = Growth inhibition of DLA cells after 3 hrs; assay type: functional; settings: Mus musculus; method in brief: as §1
[13] = test system: Bacillus subtilis; assay: Antibacterial activity against Bacillus subtilis NCIM 2063 after 18 hrs by tube dilution method; assay type: functional; settings: NCIM 2063, 18 h
Method in brief: (§2)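 Tube dilution MIC. Stock diluted in sterile broth to seven concentrations from 200 to 3.1 […]. Each tube inoculated with one loopful of test bacterium and incubated 18 h at 37 °C. MIC read from presence or absence of growth.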

[14] = test system: Trichophyton benhamiae; assay: Antifungal activity against Trichophyton mentagrophytes MUCC 665 after 48 hrs by tube dilution method; assay type: functional, Arthroderma benhamiae
Method in brief: (§3)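 Tube dilution MIC as for bacteria (seven concentrations, 200–3.1 […]), with DMSO in place of DMF. Tubes inoculated with fungal culture and incubated 48 h at 37 °C. MIC read from presence or absence of growth.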

[15] = Growth inhibition of EAC cells at 31.25 ug/mL after 3 hrs; assay type: functional; settings: Mus musculus, Ehrlich; method in brief: as §1
[16] = test system: Trichophyton benhamiae; assay: Antifungal activity against Trichophyton mentagrophytes MUCC 665 after 48 hrs by disc diffusion method; assay type: functional, Arthroderma benhamiae
Method in brief: (§4)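 Agar well diffusion on plates inoculated with spore suspension in normal saline from cultures on Sabouraud's broth. Wells punched and loaded with test samples or griseofulvin at 10 mg mL^-1, with DMSO as negative control. Incubated 48 h at 37 °C.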

[17] = test system: Candida albicans; assay: Antifungal activity against Candida albicans MUCC 29 after 48 hrs by disc diffusion method; assay type: functional; method in brief: as §4
[18] = test system: Eudrilus; assay: Anthelmintic activity against Eudrilus sp. assessed as mean paralyzing time; assay type: functional
Method in brief: (§5)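 Earthworms exposed to test suspensions at 2 mg mL^-1 (0.2% w/v), made by triturating compound with Tween 80 (0.5%) and distilled water, then mechanically stirred 30 min. Mebendazole suspension prepared alike as reference. Paralysis and death times recorded; death confirmed by no movement in 50 °C water. Means from triplicate sets.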

[19] = test system: Pontoscolex corethrurus; assay: Anthelmintic activity against Pontoscolex corethrurus ICARBC 408 assessed as mean paralyzing time; assay type: functional; method in brief: as §5
[20] = Anthelmintic activity against Megascoplex konkanensis ICARBC 211 assessed as mean death time; assay type: functional; method in brief: as §5
[21] = test system: Microsporum audouinii; assay: Antifungal activity against Microsporum audouinii MUCC 545 after 48 hrs by tube dilution method; assay type: functional; method in brief: as §3
[22] = test system: Bacillus subtilis; assay: Antibacterial activity against Bacillus subtilis NCIM 2063 after 18 hrs by disc diffusion method; assay type: functional
Method in brief: (§6)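 Modified Kirby-Bauer disc diffusion. Plates inoculated with spore suspension (about 6 × 10⁴ spores mL^-1). Sterile 6 mm paper discs carried test samples at 10 mg mL^-1; ciprofloxacin disc as reference, DMF disc as negative control. Plates held 18 h at 37 °C. Inhibition zone diameters (mm) averaged over triplicate sets.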

[23] = test system: Eudrilus; assay: Anthelmintic activity against Eudrilus sp. assessed as mean death time; assay type: functional
Method in brief: (§7)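 Earthworms exposed to test suspensions at 2 mg mL−1, prepared by triturating compound with Tween 80 (0.5%) and distilled water, stirring 30 min, then diluting to 0.2% w/v. Mebendazole suspension was made the same way. Death was confirmed by moving worms into 50 °C warm water and looking for movement. Mean death time (min) taken from triplicate sets.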

[24] = test system: Staphylococcus aureus; assay: Antibacterial activity against Staphylococcus aureus NCIM 2079 after 18 hrs by tube dilution method; assay type: functional; settings: NCIM 2079, 18 h; method in brief: as §2
[25] = test system: Staphylococcus aureus; assay: Antibacterial activity against Staphylococcus aureus NCIM 2079 after 18 hrs by disc diffusion method; assay type: functional; method in brief: as §6
[26] = test system: Escherichia coli; assay: Antibacterial activity against Escherichia coli NCIM 2065 after 18 hrs by disc diffusion method; assay type: functional; method in brief: as §6
[27] = test system: Pseudomonas aeruginosa; assay: Antibacterial activity against Pseudomonas aeruginosa NCIM 2034 after 18 hrs by tube dilution method; assay type: functional; settings: NCIM 2034, 18 h; method in brief: as §2
[28] = Anthelmintic activity against Megascoplex konkanensis ICARBC 211 assessed as mean paralyzing time; assay type: functional; method in brief: as §5
[29] = test system: Escherichia coli; assay: Antibacterial activity against Escherichia coli NCIM 2065 after 18 hrs by tube dilution method; assay type: functional; settings: NCIM 2065, 18 h
[30] = test system: Aspergillus niger; assay: Antifungal activity against Aspergillus niger MUCC 177 after 48 hrs by disc diffusion method; assay type: functional; method in brief: as §4
[31] = test system: Pseudomonas aeruginosa; assay: Antibacterial activity against Pseudomonas aeruginosa NCIM 2034 after 18 hrs by disc diffusion method; assay type: functional; method in brief: as §6
[32] = test system: Pontoscolex corethrurus; assay: Anthelmintic activity against Pontoscolex corethrurus ICARBC 408 assessed as mean death time; assay type: functional; method in brief: as §7
[33] = test system: Microsporum audouinii; assay: Antifungal activity against Microsporum audouinii MUCC 545 after 48 hrs by disc diffusion method; assay type: functional; method in brief: as §4
[34] = test system: Candida albicans; assay: Antifungal activity against Candida albicans MUCC 29 after 48 hrs by tube dilution method; assay type: functional; method in brief: as §3
[35] = Growth inhibition of EAC cells at 62.5 ug/mL after 3 hrs; assay type: functional; settings: Mus musculus, Ehrlich; method in brief: as §1
[36] = Growth inhibition of DLA cells at 250 ug/mL after 3 hrs; assay type: functional; settings: Mus musculus; method in brief: as §1
[37] = Growth inhibition of DLA cells at 500 ug/mL after 3 hrs; assay type: functional; settings: Mus musculus; method in brief: as §1
[38] = Growth inhibition of EAC cells at 125 ug/mL after 3 hrs; assay type: functional; settings: Mus musculus, Ehrlich; method in brief: as §1
[39] = Growth inhibition of DLA cells at 125 ug/mL after 3 hrs; assay type: functional; settings: Mus musculus; method in brief: as §1

SMILES | inhibition at 250 µg/mL [1] [%] | inhibition at 3.91 µg/mL [2] [%] | inhibition at 7.81 µg/mL [3] [%] | inhibition at 62.5 µg/mL [4] [%] | inhibition at 31.25 µg/mL [5] [%] | inhibition at 3.91 µg/mL [6] [%] | inhibition at 500 µg/mL [7] [%] | CC50 [8] [µM] | inhibition at 7.81 µg/mL [9] [%] | inhibition at 15.63 µg/mL [10] [%] | inhibition at 15.63 µg/mL [11] [%] | CC50 [12] [µM] | MIC [13] [µg/mL] | MIC [14] [µg/mL] | inhibition at 31.25 µg/mL [15] [%] | inhibition zone (IZ) [16] [mm] | inhibition zone (IZ) [17] [mm] | Time [18] [min] | Time [19] [min] | TIME [20] [h] | other results
O=c1[nH]cc(F)c(=O)[nH]1 [FLUOROURACIL] | 100 | 17.9 | 32.1 | 100 | 100 | 42.1 | 100 | 90.5 | 65.8 | 60.7 | 73.7 | 37.4 | – | – | – | – | – | – | – | – | –
COC(=O)[C@H](Cc1cnc[nH]1)NC(=O)CNC(=O)[C@H](Cc1c[nH]c2ccccc12)NC(=O)CNC(=O)c1cc(-c2nc3cc(C)c(C)cc3[nH]2)ccc1O (X1-GWGH-OMe) | – | 7.14 | 35.7 | 100 | 86.8 | 26.3 | – | 18.9 | 44.7 | 53.6 | 55.3 | 15.3 | 6 (≈ 8.18 µM) | 6 (≈ 8.18 µM) | 71.4 | 15 | 17 | 11.06 | 14.34 | 0.291 | MIC [21]: 6 µg/mL (≈ 8.18 µM); inhibition zone (IZ) [22]: 12 mm; Time [23]: 20.94 min; MIC [24]: 12.5 µg/mL (≈ 17 µM); inhibition zone (IZ) [25]: 9 mm; inhibition zone (IZ) [26]: 17 mm; MIC [27]: 6 µg/mL (≈ 8.18 µM); TIME [28]: 0.157 h; MIC [29]: 12.5 µg/mL (≈ 17 µM); inhibition zone (IZ) [30]: 15 mm; inhibition zone (IZ) [31]: 23 mm; Time [32]: 26.21 min; inhibition zone (IZ) [33]: 10 mm; MIC [34]: 6 µg/mL (≈ 8.18 µM); inhibition at 62.5 µg/mL [35]: 100%
C[C@H](NC(=O)[C@@H]1CCCN1C(=O)c1cc(-c2nc3ccc([N+](=O)[O-])cc3[nH]2)ccc1O)C(=O)O | 17.9 | – | – | 18.4 | 7.89 | – | 25 | > 1070 | – | – | – | > 1070 | 12.5 (≈ 26.7 µM) | 6 (≈ 12.8 µM) | 7.14 | 17 | 22 | 27.12 | 31.9 | 0.585 | inhibition at 250 µg/mL [36]: 26.3%; MIC [21]: 6 µg/mL (≈ 12.8 µM); inhibition zone (IZ) [22]: 13 mm; inhibition at 500 µg/mL [37]: 34.2%; Time [23]: 35.69 min; MIC [24]: 25 µg/mL (≈ 53.5 µM); inhibition zone (IZ) [25]: 9 mm; inhibition at 125 µg/mL [38]: 14.3%; inhibition zone (IZ) [26]: 18 mm; MIC [27]: 6 µg/mL (≈ 12.8 µM); TIME [28]: 0.436 h; MIC [29]: 12.5 µg/mL (≈ 26.7 µM); inhibition zone (IZ) [30]: 16 mm; inhibition at 125 µg/mL [39]: 21%; inhibition zone (IZ) [31]: 28 mm; Time [32]: 43.55 min; inhibition zone (IZ) [33]: 12 mm; MIC [34]: 6 µg/mL (≈ 12.8 µM); inhibition at 62.5 µg/mL [35]: 7.14%
